In PMC10693281 (International Journal of Nanomedicine, 2023):

How the values were obtained:
[1] = In-vitro drug release, dialysis bag diffusion method; type: physicochemical; conditions: PBS pH 7.4
How it was run: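 Dialysis bag (MW 12,500 Da, ~2.4 nm pores), pre-soaked 24 h in pH 7.4 PBS, filled with 2 mL drug-loaded lipid-carrier dispersion and sealed. Suspended in 100 mL pH 7.4 PBS at 37 ± 1°C under sink conditions, agitated at 100 rpm for 48 h.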

[2] = Pharmacokinetic study, single i.v. injection; type: in vivo, Wistar rats; conditions: male, Wistar, rat, plasma, iv, 10 mg/kg
[3] = test system: IL-2, IL-6, IL-1β, caspase-9; test: Proinflammatory cytokines and caspase-9 by ELISA; type: in vivo, Wistar rats; conditions: DEN-induced rats
How it was run: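 IL-2, IL-6, IL-1β and caspase-9 were measured in hepatic tissue of DEN-induced HCC rats using commercial ELISA kits per manufacturer's instructions.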

GF release ([1]; 48 hours): 95.63 ± 4.04% | GF released ([1]; within 4 hours): approximately 80% | AUC(0-inf) [2]: 41100 ± 13200 ng·h/mL | AUC(0-t) [2]: 33300 ± 9550 ng·h/mL | Cmax [2]: 7820 ± 1140 ng/mL | MRT inf [2]: 12.2 ± 2 h | half-life [2]: 7.66 ± 1.7 h
Compound: COc1cc2ncnc(Nc3ccc(F)c(Cl)c3)c2cc1OCCCN1CCOCC1 [Gefitinib]
caspase 9 levels [3]: increased significantly
